Activity calls are given as the source filed them. The rule behind the calls is not given here.

One data set deals with AGS. Description: Antiproliferative activity against human AGS cells by MTT assay. It is filed as functional, cell-based. A digest of the protocol:
(§1)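 Cells were grown in medium with 10% heat-inactivated FBS, penicillin G and streptomycin, and were plated in 96-well plates. One day after seeding, they were exposed for 72 h to 0–100 µM compound (DMSO stock diluted in complete medium, final DMSO 1%). Viability was read by MTT reduction. IC50 values came from fitting the dose-response curves to a sigmoidal model.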

Data set [1] can be described thus: Antiproliferative activity against human CRL1739 cells by MTT assay. Format: functional, cell-based. The essentials:
as §1
(Formazan colour is commonly taken as a measure of viable cells.)

Another data set relates to SK-MES-1. Description: Antiproliferative activity against human SKMES1 cells by MTT assay. It is filed as functional, cell-based. The essentials: as §1
Data set [2] in a line: (§2) Antiproliferative activity against human HTB-58 cells by MTT assay. Format: functional, cell-based. The essentials:
as §1

A further data set deals with J82. The experiment in a line: Antiproliferative activity against human J82 cells by MTT assay. It is filed as functional, cell-based. A digest of the protocol:
as §1

A short description of data set [3]: (§3) Antiproliferative activity against human HTB-1 cells by MTT assay. It is filed as functional, cell-based. The essentials:
as §1

Another data set concerns MRC5. Description: Antiproliferative activity against human MRC5 cells by MTT assay. It is filed as cell-based. A digest of the protocol: as §1
Data set [4] can be described thus: Antiproliferative activity against human CCL171 cells by MTT assay. It is filed as cell-based. A digest of the protocol: as §1
A further data set relates to HTB-58. The description is as §2. Format: functional, cell-based. A digest of the protocol:
as §1

The subject of another data set is HTB-1. The data set is described as §3. Format: functional, cell-based. The essentials:
as §1

What is called IC50 is the concentration that gives 50% inhibition. As to `COc1cc2ccnc3c2c(c1[N+](=O)[O-])C(=O)c1ccccc1-3`, the IC50 (with AGS; in [1]; in the data set with SK-MES-1; in [2]; in the data set with J82; in data set [3]) was above 2090 nM throughout.

Take `COc1cc2c3c(c1[N+](=O)[O-])CCN=C3c1ccccc1C2=O`: the IC50 (in the data set with AGS; in data set [1]; in the data set with SK-MES-1; in [2]; with J82; in [3]) was above 2090 nM each time.

As to `COc1ccc2c(c1)C(=O)c1c(NCCc3ccc(O)cc3)c(OC)cc3ccnc-2c13` [DAURIOXOISOPORPHINE A], the IC50 (with AGS; in data set [1]; in the data set with SK-MES-1; in [2]; with J82; in data set [3]) was above 3000 nM in each case.

As to `COc1cc2c3c(nccc3c1)-c1ccccc1C2=O`, the IC50 (with AGS; in [1]; with SK-MES-1; in data set [2]; with J82; in [3]) was above 2090 nM in each case.

For the molecule `COc1ccc2c(c1)C(=O)c1c(N)c(OC)c(OC)c3ccnc-2c13` [DAURIOXOISOPORPHINE B], the IC50 (in the data set with AGS; in [1]; with SK-MES-1; in [2]; with J82; in [3]) was above 3000 nM each time.

`COc1ccc2c(c1)C(=O)c1c(NCCc3ccc(O)cc3)c(OC)c(OC)c3ccnc-2c13` [TYRAMINOPORPINE]: the half-inhibitory concentration (IC50) (in the data set with AGS; in [1]; in the data set with SK-MES-1; in [2]; in the data set on J82; in [3]) was above 2090 nM in each case.

On to `COc1cc2c3c(nccc3c1[N+](=O)[O-])-c1ccccc1C2=O`, for which the Activity entry (in the data set on MRC5; in data set [4]) was “Non-toxic” in each case. Also, the concentration for half-maximal inhibition (IC50) (in the data set with AGS; in data set [1]) was 4500 nM each time. Besides, the outcome in the data set on SK-MES-1, with HTB-58, in the data set on J82 and with HTB-1 was inactive.

For the molecule `CNc1c(OC)cc2ccnc3c2c1C(=O)c1cc(OC)ccc1-3` [DAURIOXOISOAPORPHINE C], the half-inhibitory concentration (IC50) (in the data set with AGS; in [1]; with SK-MES-1; in data set [2]; in the data set with J82; in [3]) was above 2090 nM in each case.

As to `COc1cc2c3c(c1[N+](=O)[O-])C(=O)c1ccccc1C3=NCC2`, the 50% inhibitory concentration (IC50) (in the data set on AGS; in [1]; in the data set on SK-MES-1; in [2]; in the data set on J82; in data set [3]) was above 2090 nM each time.

As for `COc1cc2c3c(nccc3c1N)-c1ccccc1C2=O`, the IC50 (in the data set with AGS; in data set [1]; in the data set with SK-MES-1; in data set [2]; in the data set on J82; in data set [3]) was above 2090 nM throughout.

With `COc1cc2ccnc3c2c(c1N)C(=O)c1ccccc1-3` [LAKSHMININE], the half-maximal inhibitory concentration (IC50) (with AGS; in data set [1]; in the data set on SK-MES-1; in data set [2]; in the data set with J82; in data set [3]) was above 2090 nM each time.

As to `COc1cc2c3c(c1)C(=O)c1ccccc1C3=NCC2`, the IC50 (in the data set with AGS; in data set [1]; in the data set with SK-MES-1; in data set [2]; with J82; in data set [3]) was above 2090 nM each time.

Values taken from ChEMBL document CHEMBL1649338, “Synthesis of lakshminine and antiproliferative testing of related oxoisoaporphines” (J Nat Prod, 2010).
